The values that follow come from ChEMBL document CHEMBL2401735, “Synthesis and cytotoxicity of novel (thiazol-2-yl)hydrazine derivatives as promising anti-Candida agents” (Eur J Med Chem, 2013).

For orientation: CC50 means the concentration at which the toxic effect on the cells reaches its halfway point. For orientation: MIC means the smallest concentration in the dilution series that meets the test's criterion for growth inhibition.

The test system of series [1] is HEp-2. Kind of series: Cytotoxicity against human Hep2 cells assessed as appearance of autophagic vacuoles near to mitochondrial proximity in cytoplasm at 5 to 100 ug/ml after 24 hrs by transmission electron microscopic analysis. Type of series: cell-based. The conditions noted are these: hep-2, 24 h. A digest of the protocol:
(§1)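 Hep2 cells treated and then examined by transmission electron microscopy, with unexposed cells as controls. Samples stained with 0.1% tannic acid for 30 min and uranyl acetate (5 mg/mL) for 1 h at 25 °C, dehydrated in graded acetone, embedded in Epon-812. Ultrathin sections counterstained with uranyl acetate and lead citrate before viewing.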

Series [2] is described as follows: Cytotoxicity against human Hep2 cells assessed as reduction of cell viability after 24 hrs by trypan blue exclusion assay. Type of series: cell-based. The conditions noted are these: HEp-2 cells. A digest of the protocol:
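Hep2 cells in DMEM with 10% FBS, penicillin-streptomycin, 5% CO₂, 37 °C. Cells at 1 × 10⁵/mL exposed 24 h to seven concentrations (0.005-100 µg/mL), DMSO ≤0.5% final; controls were medium alone, DMSO, and 1 mM sodium nitroprusside. Cells scraped, allowed 30 min recovery, mixed 1:1 with 0.4% trypan blue, counted by hemocytometer by two operators.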

The nature of series [3]: Cytotoxicity against human Hep2 cells assessed as cell survival fraction at 0.005 ug/ml after 24 hrs by trypan blue exclusion assay (reference value: 97 to 98%). Type of series: cell-based. The following applies: HEp-2 cells, read-out: Survival.
Series [4] in a line: Cytotoxicity against human Hep2 cells assessed as cell survival fraction at 0.05 ug/ml after 24 hrs by trypan blue exclusion assay (reference value: 97 to 98%). Type of series: cell-based. The following applies: HEp-2 cells, read-out: Survival.
A short description of series [5]: Cytotoxicity against human Hep2 cells assessed as cell survival fraction at 0.5 ug/ml after 24 hrs by trypan blue exclusion assay (reference value: 97 to 98%). Type of series: cell-based. The conditions noted are these: HEp-2 cells, read-out: Survival.
Series [6] can be described thus: Cytotoxicity against human Hep2 cells assessed as cell survival fraction at 5 ug/ml after 24 hrs by trypan blue exclusion assay (reference value: 97 to 98%). Type of series: cell-based. The following applies: HEp-2 cells, read-out: Survival.
Series [7] is described as follows: Cytotoxicity against human Hep2 cells assessed as cell survival fraction at 10 ug/ml after 24 hrs by trypan blue exclusion assay (reference value: 97 to 98%). Type of series: cell-based. The conditions noted are these: HEp-2 cells, read-out: Survival.
Series [8] can be described thus: Cytotoxicity against human Hep2 cells assessed as cell survival fraction at 50 ug/ml after 24 hrs by trypan blue exclusion assay (reference value: 97 to 98%). Type of series: cell-based. The following applies: HEp-2 cells, read-out: Survival.
A short description of series [9]: Cytotoxicity against human Hep2 cells assessed as cell survival fraction at 100 ug/ml after 24 hrs by trypan blue exclusion assay (reference value: 97 to 98%). Type of series: cell-based. The conditions noted are these: HEp-2 cells, read-out: Survival.
Series [10] concerns [Candida] sake. The series can be described thus: Anticandida activity against Candida sake clinical isolate assessed as growth inhibition after 24 hrs by broth microdilution method. Type of series: functional. The conditions noted are these: Fermentozyma sake. The method, boiled down: (§2)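 Clinical Candida isolates subcultured for purity and optimal growth before testing; compounds dissolved in DMSO. Broth microdilution per NCCLS in Sabouraud dextrose broth, serial dilutions, inoculum about 10³/mL, with growth control and medium-only control; 24 h incubation at 37 °C. MIC is the lowest concentration giving complete visible inhibition.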
On the technique in general: Dilution methods test growth across graded concentrations, often in twofold steps.

Series [11] has as its system Candida parapsilosis. Kind of series: Anticandida activity against Candida parapsilosis clinical isolate assessed as growth inhibition after 24 hrs by broth microdilution method. Type of series: functional. The conditions noted are these: Lodderomyces parapsilosis. The method, boiled down:
as §2

Series [12] concerns Pichia kudriavzevii. The series can be described thus: Anticandida activity against Candida krusei clinical isolate assessed as growth inhibition after 24 hrs by broth microdilution method. Type of series: functional. The method, boiled down: as §2
Series [13] relates to Candida tropicalis. Kind of series: Anticandida activity against Candida tropicalis clinical isolate assessed as growth inhibition after 24 hrs by broth microdilution method. Type of series: functional. The method, boiled down:
as §2

Series [14] concerns Nakaseomyces glabratus. Kind of series: Anticandida activity against Candida glabrata clinical isolate assessed as growth inhibition after 24 hrs by broth microdilution method. Type of series: functional. A digest of the protocol: as §2
Series [15] concerns Candida albicans. Kind of series: Anticandida activity against Candida albicans clinical isolate assessed as growth inhibition after 24 hrs by broth microdilution method. Type of series: functional. The method, boiled down:
as §2

Series [16] relates to Klebsiella oxytoca. The series can be described thus: Antibacterial activity against Klebsiella oxytoca assessed as growth inhibition after 18 to 22 hrs by broth microdilution method. Type of series: functional. A digest of the protocol: (§3)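 Bacterial isolates subcultured for purity, identified conventionally. Broth microdilution per NCCLS in Mueller-Hinton II broth; plates with growth control (no compound) and medium-only control, incubated 18-22 h at 35 °C. MIC taken as lowest concentration giving complete growth inhibition by unaided eye.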

Series [17] relates to Proteus mirabilis. Kind of series: Antibacterial activity against Proteus mirabilis assessed as growth inhibition after 18 to 22 hrs by broth microdilution method. Type of series: functional. The method, boiled down:
as §3

In series [18] the test system is Enterobacter sp. Kind of series: Antibacterial activity against Enterobacter spp. assessed as growth inhibition after 18 to 22 hrs by broth microdilution method. Type of series: functional. The method, boiled down: as §3
Series [19] has as its system Escherichia coli. The series can be described thus: Antibacterial activity against Escherichia coli assessed as growth inhibition after 18 to 22 hrs by broth microdilution method. Type of series: functional. The method, boiled down:
as §3

The test system of series [20] is Enterococcus faecalis. The series can be described thus: Antibacterial activity against […] assessed as growth inhibition after 18 to 22 hrs by broth microdilution method. Type of series: functional. The method, boiled down:
as §3

Series [21] has as its system Staphylococcus warneri. Kind of series: Antibacterial activity against Staphylococcus warneri assessed as growth inhibition after 18 to 22 hrs by broth microdilution method. Type of series: functional. A digest of the protocol:
as §3

Series [22] has as its system Staphylococcus aureus. The series can be described thus: Antibacterial activity against Staphylococcus aureus assessed as growth inhibition after 18 to 22 hrs by broth microdilution method. Type of series: functional. A digest of the protocol: as §3
Series [23] deals with Streptococcus alpha-hemolyticus. Kind of series: Antibacterial activity against Streptococcus alpha-hemolyticus assessed as growth inhibition after 18 to 22 hrs by broth microdilution method.
The test system of series [24] is HEp-2. Kind of series: Cytotoxicity against human Hep2 cells assessed as dilatation of endoplasmic reticulum at 100 ug/ml after 24 hrs by transmission electron microscopic analysis. Type of series: cell-based. The conditions noted are these: hep-2, 24 h. The method, boiled down: as §1
Series [25] concerns HEp-2. Kind of series: Cytotoxicity against human Hep2 cells assessed as mitochondrial swelling at 5 ug/ml after 24 hrs by transmission electron microscopic analysis. Type of series: cell-based. The conditions noted are these: hep-2, 24 h. A digest of the protocol: as §1
Series [26] deals with HEp-2. Kind of series: Cytotoxicity against human Hep2 cells assessed as loss of cristae at 5 ug/ml after 24 hrs by transmission electron microscopic analysis. Type of series: cell-based. The following applies: hep-2, 24 h. A digest of the protocol:
as §1

Series [27] deals with HEp-2. Kind of series: Cytotoxicity against human Hep2 cells assessed as cell survival at 100 ug/ml after 24 hrs by transmission electron microscopic analysis. Type of series: cell-based. The following applies: hep-2, 24 h. The method, boiled down:
as §1

Series [28] deals with HEp-2. Kind of series: Cytotoxicity against human Hep2 cells assessed as induction of vacuolization in proximity of mitochondria at 5 ug/ml after 24 hrs by transmission electron microscopic analysis. Type of series: cell-based. The following applies: hep-2, 24 h. A digest of the protocol:
as §1

Series [29] has as its system HEp-2. Kind of series: Cytotoxicity against human Hep2 cells assessed as appearance of finely granular cytoplasm at 5 ug/ml after 24 hrs by transmission electron microscopic analysis. The conditions noted are these: hep-2, 24 h. Type of series: cell-based. A digest of the protocol: as §1

≈ marks a conversion by molar mass, not a printed value.

As for `CCC/C(C)=N/Nc1nc(-c2ccc(C)cc2)cs1`, the Activity result in series [1] was “Toxic”. In addition, in series [2], the 50% cytotoxic concentration (CC50) at 24 h is not below 100 µg/mL. In addition, the viability at 24 h, 0.005 ug/ml in series [3] is 97%. The viability at 24 h, 0.05 ug/ml in series [4] amounted to 94%. Moreover, the viability at 24 h, 0.5 ug/ml in series [5] came to 91%. In series [6], the viability at 24 h, 5 ug/ml worked out at 93%. Moreover, the viability at 24 h, 10 ug/ml in [7] was 83.2%. In addition, the viability at 24 h, 50 ug/ml in [8] was 72.8%. For the same molecule, the viability at 24 h, 100 ug/ml in [9] stood at 62%. The MIC in series [10] came out at 2 µg/mL (≈ 7.32 µM); in series [11], 2 µg/mL (≈ 7.32 µM); in series [12], 2 µg/mL (≈ 7.32 µM); in series [13], 2 µg/mL (≈ 7.32 µM); in series [14] it was 0.5 µg/mL (≈ 1.83 µM); in series [15] it was 0.5 µg/mL (≈ 1.83 µM). In addition, the minimal inhibitory concentration (MIC) in [16], in series [17], in series [18], in [19], in series [20] and in series [21] was more than 256 µg/mL throughout. In addition, the MIC in [22] and in [23] was more than 256 µg/mL throughout.

With `CC/C(C)=N/Nc1nc(-c2ccc(OC)cc2)cs1`, the Activity result in [24], in [25] and in series [26] was “Toxic” each time. Also, the CC50 at 24 h in series [2] came out at 25 µg/mL (≈ 90.8 µM). The viability at 24 h, 0.005 ug/ml in series [3] came to 78%. Besides, in series [4], the viability at 24 h, 0.05 ug/ml was found to be 71%. The viability at 24 h, 0.5 ug/ml in series [5] was found to be 64%. Besides, the viability at 24 h, 5 ug/ml in series [6] came out at 69%. In addition, the viability at 24 h, 10 ug/ml in series [7] was found to be 64%. In [8], the viability at 24 h, 50 ug/ml was 0%. The viability at 24 h, 100 ug/ml in [9] amounted to 0%. Also, the minimal inhibitory concentration (MIC) in series [10] came out at 2 µg/mL (≈ 7.26 µM); in series [11], 2 µg/mL (≈ 7.26 µM); in [12], 2 µg/mL (≈ 7.26 µM); in series [13], 2 µg/mL (≈ 7.26 µM); in series [14], 2 µg/mL (≈ 7.26 µM); in [15], 0.25 µg/mL (≈ 0.908 µM). For the same molecule, the MIC in series [16], in [17], in [18], in series [19], in [20] and in series [21] was more than 256 µg/mL throughout. Also, the minimum inhibitory concentration (MIC) in series [22] and in [23] was more than 256 µg/mL in each case.

Take `Clc1ccccc1C(c1ccccc1)(c1ccccc1)n1ccnc1` [CLOTRIMAZOLE]: the Activity result in [27], in series [28] and in [29] was “Toxic” each time. Besides, the CC50 at 24 h in series [2] was found to be 38 µg/mL (≈ 110 µM). For the same molecule, the viability at 24 h, 0.005 ug/ml in series [3] amounted to 94.4%. Further, in series [4], the viability at 24 h, 0.05 ug/ml was determined as 93%. Further, in [5], the viability at 24 h, 0.5 ug/ml was found to be 93.4%. The viability at 24 h, 5 ug/ml in [6] turned out to be 92.5%. For the same molecule, in [8], the viability at 24 h, 50 ug/ml turned out to be 0%. Also, the viability at 24 h, 100 ug/ml in series [9] worked out at 0%. Besides, the MIC in [10] was 4 µg/mL (≈ 11.6 µM); in series [13], 2 µg/mL (≈ 5.8 µM); in [14], 2 µg/mL (≈ 5.8 µM).
